Data set [1] has as its target Calcium release-activated calcium channel protein 1 (Homo sapiens) (UniProt Q96D31). The data set can be described thus: Antagonist activity at human ORAI1 expressed in HEK293T cells assessed as […]-induced inwardly rectifying current at 90 uM and -120 mV by whole cell patch-clamp method relative to control. Type of data set: cell-based. Further details: scale not given: the % may be the effect or the level left. On the technique in general: The patch-clamp technique gives a direct electrical read-out from membranes.

Data set [2] addresses Transient receptor potential cation channel subfamily V member 1 (Homo sapiens) (UniProt Q8NER1). Put plainly: Antagonist activity at human TRPV1 expressed in HEK293T cells assessed as capsaicin-induced inward transient currents at 90 uM and -60 mV by whole cell patch-clamp method relative to control. The class given is cell-based. Further details: scale not given: the % may be the effect or the level left. In outline: (§1)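 Whole-cell patch clamp, with TRPV1 current evoked by 1 μM capsaicin. Current was compared before and after 90 μM test agent using mean I−V curves, read at −60 mV. Remaining current was normalized to the steady-state peak current before treatment (100%), reported as mean ± SEM, n = 3–6.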

For data set [3], the system named is B16-F10. The data set can be described thus: Cytotoxicity in mouse B16F10 cells at <3 ug/ml measured after 48 hrs by MTT assay. The class given is cell-based. As to conditions: b16-f10, 48 h. On the technique in general: Tetrazolium dyes change colour on reduction, which living cells bring about.
Data set [4] has as its target Calcium release-activated calcium channel protein 1 (Homo sapiens) (UniProt Q96D31). Put plainly: Antagonist activity at human ORAI1 expressed in HEK293T cells assessed as inhibition of […]-induced inwardly rectifying current at -120 mV by whole cell patch-clamp method. Type of data set: cell-based.
Data set [5] is filed under the species Homo sapiens. The data set can be described thus: Inhibition of SOCE signalling in human Jurkat-T cells assessed as reduction in alpha-CD3 induced cytoplasmic calcium concentration at 50 uM measured at every 2 sec interval by Fura-2 dye based fluorimetric analysis. The class given is cell-based. Further details: scale not given: the % may be the effect or the level left.

The target in data set [6] is Calcium release-activated calcium channel protein 1 (Homo sapiens) (UniProt Q96D31). The data set can be described thus: Antagonist activity at human ORAI1 expressed in HEK293T cells assessed as inhibition of […]-induced inwardly rectifying current at 90 uM and -120 mV by whole cell patch-clamp method relative to control. Type of data set: cell-based.
Calcium release-activated calcium channel protein 1 (Homo sapiens), sequence (Q96D31 whole entry, looked up): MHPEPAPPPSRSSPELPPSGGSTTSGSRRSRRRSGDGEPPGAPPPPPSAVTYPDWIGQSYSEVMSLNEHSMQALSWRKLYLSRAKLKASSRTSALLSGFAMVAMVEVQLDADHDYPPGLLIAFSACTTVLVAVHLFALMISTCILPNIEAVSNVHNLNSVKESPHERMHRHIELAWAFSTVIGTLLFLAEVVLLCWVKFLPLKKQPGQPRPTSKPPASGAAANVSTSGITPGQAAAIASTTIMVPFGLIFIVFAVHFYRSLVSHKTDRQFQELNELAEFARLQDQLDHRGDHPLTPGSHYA
Data set [7] deals with B16-F10. Put plainly: Inhibition of UV-induced melanogenesis in mouse B16F10 cells assessed as reduction in melanin level pretreated with compound prior to UVB exposure measured after 48 hrs by spectrophotometric method. Type of data set: functional, cell-based. In short, it runs like this: (§2)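 B16F10 murine melanoma cells were pretreated with test agent (7.5 or 15 μg/mL; reference ORAI1 inhibitor 3 μg/mL) before UVB exposure. Melanin content was measured 48 h later.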

Data set [8] concerns B16-F10. Put plainly: Inhibition of UV-induced melanogenesis in mouse B16F10 cells assessed as reduction in melanin level pretreated at 7.5 ug/ml prior to UVB exposure measured after 48 hrs by spectrophotometric method. The class given is functional. Also on record: scale not given: the % may be the effect or the level left. In short, it runs like this: as §2
Data set [9] relates to B16-F10. The data set can be described thus: Cytotoxicity in mouse B16F10 cells at <15 ug/ml measured after 48 hrs by MTT assay. Type of data set: cell-based. As to conditions: b16-f10, 48 h.
The species entered for data set [10] is Homo sapiens. The data set can be described thus: Inhibition of SOCE signalling in human Jurkat-T cells assessed as reduction in alpha-CD3 induced cytoplasmic calcium concentration measured at every 2 sec interval by Fura-2 dye based fluorimetric analysis. The class given is cell-based.
Data set [11] is filed under the species Homo sapiens. The data set can be described thus: Inhibition of SOCE signalling in human Jurkat-T cells assessed as reduction in alpha-CD3 induced cytoplasmic calcium concentration at 10 uM measured at every 2 sec interval by Fura-2 dye based fluorimetric analysis. Type of data set: cell-based. Also on record: scale not given: the % may be the effect or the level left.

Data set [12] has as its system B16-F10. The data set can be described thus: Inhibition of UV-induced melanogenesis in mouse B16F10 cells assessed as reduction in melanin level pretreated at 15 ug/ml prior to UVB exposure measured after 48 hrs by spectrophotometric method. Type of data set: functional. Also on record: scale not given: the % may be the effect or the level left. In outline: as §2

Data set [13] deals with Calcium release-activated calcium channel protein 1 (Homo sapiens) (UniProt Q96D31). The data set can be described thus: Antagonist activity at human ORAI1 expressed in HEK293T cells assessed as inhibition of […] induced inwardly rectifying current at 30 uM and -120 mV by whole cell patch-clamp method. Type of data set: cell-based.
Data set [14] has the same target. The data set can be described thus: Antagonist activity at human ORAI1 expressed in HEK293T cells assessed as inhibition of […]-induced inwardly rectifying current at 10 uM and -120 mV by whole cell patch-clamp method. The class given is cell-based.
Data set [15] deals with Transient receptor potential cation channel subfamily V member 1 (Homo sapiens) (UniProt Q8NER1). Put plainly: Antagonist activity at human TRPV1 expressed in HEK293T cells assessed as inhibition of capsaicin-induced inward transient currents at 90 uM and -60 mV by whole cell patch-clamp method relative to control. Type of data set: cell-based. In short, it runs like this: as §1
Transient receptor potential cation channel subfamily V member 1 (Homo sapiens), sequence (Q8NER1 whole entry): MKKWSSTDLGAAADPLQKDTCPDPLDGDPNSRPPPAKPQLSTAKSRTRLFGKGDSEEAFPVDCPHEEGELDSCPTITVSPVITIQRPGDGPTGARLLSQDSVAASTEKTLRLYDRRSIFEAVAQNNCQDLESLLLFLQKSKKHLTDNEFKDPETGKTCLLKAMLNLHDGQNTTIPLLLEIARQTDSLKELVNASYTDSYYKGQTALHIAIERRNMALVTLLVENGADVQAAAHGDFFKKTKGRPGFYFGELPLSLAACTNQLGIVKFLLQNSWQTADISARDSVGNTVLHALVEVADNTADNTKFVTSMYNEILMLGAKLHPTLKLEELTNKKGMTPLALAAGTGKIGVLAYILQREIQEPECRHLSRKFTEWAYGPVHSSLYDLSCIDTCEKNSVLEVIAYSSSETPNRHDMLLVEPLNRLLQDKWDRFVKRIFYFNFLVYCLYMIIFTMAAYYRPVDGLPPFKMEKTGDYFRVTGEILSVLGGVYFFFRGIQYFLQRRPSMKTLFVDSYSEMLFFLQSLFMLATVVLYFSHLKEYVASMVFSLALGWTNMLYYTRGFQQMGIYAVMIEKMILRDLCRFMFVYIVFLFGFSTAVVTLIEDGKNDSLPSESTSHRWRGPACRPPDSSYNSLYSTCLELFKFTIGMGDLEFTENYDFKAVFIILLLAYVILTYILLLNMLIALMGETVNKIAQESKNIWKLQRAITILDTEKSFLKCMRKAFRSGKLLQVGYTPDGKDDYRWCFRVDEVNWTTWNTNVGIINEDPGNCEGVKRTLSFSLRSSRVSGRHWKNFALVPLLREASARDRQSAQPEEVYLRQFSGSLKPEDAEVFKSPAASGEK

Data set [16] is filed under the species Homo sapiens. The data set can be described thus: Inhibition of SOCE signalling in human Jurkat-T cells assessed as reduction in alpha-CD3 induced cytoplasmic calcium concentration at 30 uM measured at every 2 sec interval by Fura-2 dye based fluorimetric analysis. The class given is cell-based. Also on record: scale not given: the % may be the effect or the level left.

Here are results for six compounds from ChEMBL document CHEMBL4477174, “Valencene from the Rhizomes of Cyperus rotundus Inhibits Skin Photoaging-Related Ion Channels and UV-Induced Melanogenesis in B16F10 Melanoma Cells” (J Nat Prod, 2016).

As usually defined, the inhibition is the relative decrease from the control value, in per cent.

On to `C=C(C)[C@@H]1CC[C@@]2(C)CCC(=O)C(C)=C2C1`, for which the Activity in [1] is 50%; in [2], 94%.
As to `Cc1nnsc1C(=O)Nc1ccc(-n2nc(C(F)(F)F)cc2C(F)(F)F)cc1`, in data set [3], the Activity result is listed as “Non-Toxic”.
For `C=C1C2CCC(C2)C1(C)C` (centres undefined), the Activity is 79% in data set [1] and 115% in [2].
Consider `C=C(C)[C@@H]1CCC2=CCC[C@@H](C)[C@]2(C)C1`, for which the Activity in [1] is 5%; in data set [5], 85%; in data set [2], 31%; in data set [7], “Dose-dependent effect”; in data set [8], 94.82%; in [9] it was “Non-Toxic”. Also, the Activity entry in data set [10] was “Dose-dependent effect”; in [11] it was 53%; in data set [12], 82.66%; in data set [16], 75%. The inhibition result in data set [4] is “Dose-dependent effect”; in data set [6], 94 to 95%; in data set [13], 45%; in data set [14] it was 13%; in data set [15], 69%.
For the compound `C=C(C)[C@@H]1CCC2=CC(=O)C[C@@H](C)[C@]2(C)C1`, the Activity in [1] amounted to 53%; in data set [2], 176%.
Turning to `C=C1CC[C@H]2O[C@]2(C)CC[C@@H]2[C@@H]1CC2(C)C`, the Activity in data set [1] was 44%; in [2], 45%.
